In test [1] the target is Procathepsin L (Homo sapiens) (UniProt P07711). As to the kind of experiment: Inhibition of recombinant human cathepsin L using GGALRAG substrate at up to 20 uM after 3 hrs. In short, it runs like this:
(§1)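 Each protease was preincubated 30 min at 25 °C with compound in its assay buffer. Peptide substrate was then added and the reaction ran 3 h at 25 °C before quenching with SDS/EDTA/iodoacetate. Substrate-to-product conversion (%) was read by microfluidic electrophoresis. Compounds were tested in singlicate as 12-point 3-fold dilutions from 20 μM to 0.1 nM. IC50 was taken as the concentration giving 50% of no-compound control activity.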

For another test, the target named is T1, Caspase-6 (Homo sapiens) (UniProt P55212).
T1 sequence (whole entry): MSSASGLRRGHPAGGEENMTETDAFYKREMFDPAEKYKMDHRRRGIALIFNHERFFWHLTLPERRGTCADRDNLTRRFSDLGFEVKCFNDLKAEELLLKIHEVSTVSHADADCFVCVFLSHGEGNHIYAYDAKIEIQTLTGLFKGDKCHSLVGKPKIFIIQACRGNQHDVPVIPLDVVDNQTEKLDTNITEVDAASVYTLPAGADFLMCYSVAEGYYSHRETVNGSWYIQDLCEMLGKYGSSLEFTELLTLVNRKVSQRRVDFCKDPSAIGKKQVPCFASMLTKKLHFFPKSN
As to the kind of experiment: Inhibition of recombinant human caspase 6 using VEHDGG substrate at up to 20 uM after 3 hrs. The method, boiled down:
(§2)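 Outsourced microfluidic protease panel. Compound was preincubated with each protease for 30 min at 25 °C, then peptide substrate was added for 3 h at 25 °C and quenched with SDS/EDTA/iodoacetate. Substrate-to-product conversion was measured on LabChip. Compounds were tested singly in a 12-point 3-fold dilution series, top 20 μM (5 μM for two reference compounds).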

The target of test [2] is Coagulation factor X (Homo sapiens) (UniProt P00742). As to the kind of experiment: Inhibition of recombinant human factor 10a using ALPRTMFIQ substrate at up to 20 uM after 3 hrs. The method, boiled down: as §1
The target of test [3] is Matrix metalloproteinase-9 (Homo sapiens) (UniProt P14780). As to the kind of experiment: Inhibition of recombinant human MMP-9 using GRIGFL substrate up to 20 uM. In short, it runs like this: as §2
A further test has as its target Collagenase 3 (Homo sapiens, UniProt P45452). As to the kind of experiment: Inhibition of full-length recombinant human MMP-13 assessed as bovine type-2 collagen hydrolysis after 22 hrs by fluorescence assay.
The target of test [4] is Angiotensin-converting enzyme (Homo sapiens) (UniProt P12821). As to the kind of experiment: Inhibition of recombinant human ACE using RPFNYLAK substrate up to 20 uM. The method, boiled down: as §2
Test [5] deals with Prothrombin (Homo sapiens) (UniProt P00734). As to the kind of experiment: Inhibition of recombinant human thrombin using PRTLT substrate at up to 20 uM after 3 hrs. In short, it runs like this:
as §1

The target in test [6] is Stromelysin-1 (Homo sapiens) (UniProt P08254). As to the kind of experiment: Inhibition of recombinant human MMP-3 using GRIGFL substrate up to 20 uM. The method, boiled down: as §2
In the next test the target is T2, Caspase-5 (Homo sapiens) (UniProt P51878).
T2 sequence (whole entry): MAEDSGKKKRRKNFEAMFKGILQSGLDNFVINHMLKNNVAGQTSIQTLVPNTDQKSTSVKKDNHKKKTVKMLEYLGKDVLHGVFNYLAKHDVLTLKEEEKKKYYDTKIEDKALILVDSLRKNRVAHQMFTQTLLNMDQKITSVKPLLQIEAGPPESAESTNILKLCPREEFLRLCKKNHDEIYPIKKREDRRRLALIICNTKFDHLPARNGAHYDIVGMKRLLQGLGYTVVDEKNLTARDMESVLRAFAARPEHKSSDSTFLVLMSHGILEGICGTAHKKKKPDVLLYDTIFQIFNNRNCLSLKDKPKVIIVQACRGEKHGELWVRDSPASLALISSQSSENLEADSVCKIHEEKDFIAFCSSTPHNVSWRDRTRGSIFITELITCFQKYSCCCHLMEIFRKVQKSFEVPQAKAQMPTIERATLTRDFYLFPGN
Briefly: Inhibition of recombinant human caspase 5 using LEHDGP substrate at up to 20 uM after 3 hrs. In short, it runs like this: as §2

Test [7] has as its target Cathepsin D (Homo sapiens) (UniProt P07339). Briefly: Inhibition of recombinant human cathepsin D using EVNLDAEFRK substrate at up to 20 uM after 3 hrs. The method, boiled down:
as §2

Test [8] concerns the target 72 kDa type IV collagenase (Homo sapiens) (UniProt P08253). As to the kind of experiment: Inhibition of recombinant human MMP-2 using GRIGFL substrate up to 20 uM. The method, boiled down:
as §2

For another test, the target named is Furin (Homo sapiens) (UniProt P09958). As to the kind of experiment: Inhibition of recombinant human furin using RRVKRSLD substrate at up to 20 uM after 3 hrs. The method, boiled down:
as §1

The next test deals with T3, Caspase-1 (Homo sapiens) (UniProt P29466).
T3 sequence (whole entry): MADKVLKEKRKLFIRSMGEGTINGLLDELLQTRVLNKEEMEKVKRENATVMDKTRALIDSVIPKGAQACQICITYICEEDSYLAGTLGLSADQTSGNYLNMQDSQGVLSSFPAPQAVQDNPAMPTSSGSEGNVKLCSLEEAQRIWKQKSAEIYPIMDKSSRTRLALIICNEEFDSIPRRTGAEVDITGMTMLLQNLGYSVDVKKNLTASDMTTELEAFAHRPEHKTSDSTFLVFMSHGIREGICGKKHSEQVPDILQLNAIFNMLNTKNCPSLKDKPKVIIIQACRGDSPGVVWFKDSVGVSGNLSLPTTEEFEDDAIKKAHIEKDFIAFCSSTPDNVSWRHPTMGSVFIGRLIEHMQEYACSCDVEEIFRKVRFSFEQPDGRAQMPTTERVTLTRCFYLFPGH
As to the kind of experiment: Inhibition of recombinant human caspase 1 using WEHDGPKR substrate at up to 20 uM after 3 hrs. In short, it runs like this: as §2

The target in test [9] is Cathepsin S (Homo sapiens) (UniProt P25774). As to the kind of experiment: Inhibition of recombinant human cathepsin S using RTLTAK substrate at up to 20 uM after 3 hrs. The method, boiled down:
as §1

For test [10], the target named is Macrophage metalloelastase (Homo sapiens) (UniProt P39900). Briefly: Inhibition of recombinant human MMP-12 using GRIGFL substrate up to 20 uM. In short, it runs like this: as §2
In a further test the target is Cytochrome P450 2C9 (Homo sapiens, UniProt P11712). Briefly: Inhibition of CYP2C9 (unknown origin) using diclofenac substrate. Type of test: ADME. In short, it runs like this:
(§3)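 Human liver microsomes with probe substrate and an NADPH-regenerating system in 0.1 M potassium phosphate pH 7.4 at 37 °C, run in duplicate. Inhibitor at 0–20 μM (0–2.5 μM for one compound), eight concentrations. Reactions were stopped with acetonitrile/formic acid containing isotope-labelled internal standard, and metabolite area ratios were compared with and without inhibitor. IC50 was taken by linear interpolation between bracketing concentrations.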

The next test concerns the target Cytochrome P450 3A4 (Homo sapiens, UniProt P08684). As to the kind of experiment: Inhibition of CYP3A4 (unknown origin) using midazolam substrate. Type of test: ADME. The method, boiled down:
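Reactions stopped with acetonitrile/0.1% formic acid plus labelled internal standard. Metabolite measured by LC-MS area ratio. IC50 by linear interpolation.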

A further test addresses Cytochrome P450 2D6 (Homo sapiens, UniProt P10635). Briefly: Inhibition of CYP2D6 (unknown origin) using dextromethophan substrate. Type of test: ADME. The method, boiled down: as §3
Another test concerns the target Cytochrome P450 2C19 (Homo sapiens, UniProt P33261). Briefly: Inhibition of CYP2C19 (unknown origin) using (S)-mephentoin substrate. In kind it is ADME. The method, boiled down: as §3

Each structure is given as a SMILES string.

Cytochrome P450 3A4, sequence (P08684 whole entry): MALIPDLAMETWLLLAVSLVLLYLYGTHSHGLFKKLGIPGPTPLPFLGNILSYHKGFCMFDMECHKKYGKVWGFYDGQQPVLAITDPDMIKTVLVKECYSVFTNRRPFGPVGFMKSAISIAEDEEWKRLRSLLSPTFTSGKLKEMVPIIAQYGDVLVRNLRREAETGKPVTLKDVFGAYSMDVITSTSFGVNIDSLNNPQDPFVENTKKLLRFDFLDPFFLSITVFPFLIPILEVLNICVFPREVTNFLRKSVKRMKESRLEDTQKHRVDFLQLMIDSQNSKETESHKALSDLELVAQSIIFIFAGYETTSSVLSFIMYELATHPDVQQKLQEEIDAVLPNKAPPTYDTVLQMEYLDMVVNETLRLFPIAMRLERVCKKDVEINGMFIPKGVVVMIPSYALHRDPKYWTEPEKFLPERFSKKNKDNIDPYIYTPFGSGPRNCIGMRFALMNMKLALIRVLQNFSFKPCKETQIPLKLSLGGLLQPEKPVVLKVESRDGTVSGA
Cytochrome P450 2D6, sequence (P10635 whole entry): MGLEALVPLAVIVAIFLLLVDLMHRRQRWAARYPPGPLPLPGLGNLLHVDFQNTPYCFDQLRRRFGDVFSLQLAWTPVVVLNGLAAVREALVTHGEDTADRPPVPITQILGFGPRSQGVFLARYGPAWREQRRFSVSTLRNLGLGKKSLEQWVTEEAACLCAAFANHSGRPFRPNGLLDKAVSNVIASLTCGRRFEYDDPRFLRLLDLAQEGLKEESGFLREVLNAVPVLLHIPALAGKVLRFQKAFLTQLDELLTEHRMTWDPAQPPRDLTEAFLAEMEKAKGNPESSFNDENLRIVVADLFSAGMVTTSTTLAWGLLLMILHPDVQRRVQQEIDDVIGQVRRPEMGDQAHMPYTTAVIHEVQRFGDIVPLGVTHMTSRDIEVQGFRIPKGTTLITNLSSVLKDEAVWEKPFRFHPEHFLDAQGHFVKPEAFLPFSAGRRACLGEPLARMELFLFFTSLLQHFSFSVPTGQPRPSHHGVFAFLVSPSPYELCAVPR
72 kDa type IV collagenase (Homo sapiens), sequence (P08253 110-660 limits assumed): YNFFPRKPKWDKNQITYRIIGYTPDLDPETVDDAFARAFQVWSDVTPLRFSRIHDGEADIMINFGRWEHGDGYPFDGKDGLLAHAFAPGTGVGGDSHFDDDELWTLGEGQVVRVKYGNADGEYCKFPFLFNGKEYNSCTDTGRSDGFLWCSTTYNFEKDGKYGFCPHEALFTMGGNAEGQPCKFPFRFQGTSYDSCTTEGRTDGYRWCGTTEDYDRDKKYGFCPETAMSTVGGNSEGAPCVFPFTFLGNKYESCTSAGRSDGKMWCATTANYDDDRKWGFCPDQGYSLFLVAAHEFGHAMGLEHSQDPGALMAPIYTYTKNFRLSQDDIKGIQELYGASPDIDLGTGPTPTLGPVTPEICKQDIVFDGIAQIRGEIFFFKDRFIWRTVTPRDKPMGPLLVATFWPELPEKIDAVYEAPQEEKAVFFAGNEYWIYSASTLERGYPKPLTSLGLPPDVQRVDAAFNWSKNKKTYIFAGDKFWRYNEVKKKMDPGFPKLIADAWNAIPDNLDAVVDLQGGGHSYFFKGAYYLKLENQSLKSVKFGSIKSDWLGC
Procathepsin L (Homo sapiens), sequence (P07711 114-333 limits assumed): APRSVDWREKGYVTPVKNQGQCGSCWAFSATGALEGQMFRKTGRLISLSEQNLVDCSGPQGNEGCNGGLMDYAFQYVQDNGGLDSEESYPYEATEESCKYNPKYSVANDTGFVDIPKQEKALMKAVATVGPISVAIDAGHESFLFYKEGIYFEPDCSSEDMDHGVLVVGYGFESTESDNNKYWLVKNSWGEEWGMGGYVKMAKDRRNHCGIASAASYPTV
Cathepsin S (Homo sapiens), sequence (P25774 115-331 limits assumed): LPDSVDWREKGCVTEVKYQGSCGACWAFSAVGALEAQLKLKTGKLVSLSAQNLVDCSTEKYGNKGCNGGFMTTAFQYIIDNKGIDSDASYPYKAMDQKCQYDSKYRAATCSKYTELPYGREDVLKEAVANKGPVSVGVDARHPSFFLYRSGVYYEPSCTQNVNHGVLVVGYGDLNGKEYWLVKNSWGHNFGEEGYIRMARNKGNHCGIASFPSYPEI
Cytochrome P450 2C19, sequence (P33261 whole entry): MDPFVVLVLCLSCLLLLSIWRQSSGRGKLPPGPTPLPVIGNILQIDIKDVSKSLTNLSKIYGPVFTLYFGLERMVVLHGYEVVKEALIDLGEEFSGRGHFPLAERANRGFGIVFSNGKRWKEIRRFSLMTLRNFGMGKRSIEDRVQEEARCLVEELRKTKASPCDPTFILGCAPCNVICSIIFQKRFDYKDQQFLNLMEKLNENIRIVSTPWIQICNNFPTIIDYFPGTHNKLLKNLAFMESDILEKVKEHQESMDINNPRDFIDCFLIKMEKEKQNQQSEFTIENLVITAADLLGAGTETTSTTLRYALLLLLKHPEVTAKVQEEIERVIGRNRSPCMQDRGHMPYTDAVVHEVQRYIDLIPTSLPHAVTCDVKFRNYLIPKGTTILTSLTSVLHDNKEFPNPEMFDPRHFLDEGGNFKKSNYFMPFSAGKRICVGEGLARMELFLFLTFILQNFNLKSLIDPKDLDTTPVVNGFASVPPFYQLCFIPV
Matrix metalloproteinase-9 (Homo sapiens), sequence (P14780 whole entry): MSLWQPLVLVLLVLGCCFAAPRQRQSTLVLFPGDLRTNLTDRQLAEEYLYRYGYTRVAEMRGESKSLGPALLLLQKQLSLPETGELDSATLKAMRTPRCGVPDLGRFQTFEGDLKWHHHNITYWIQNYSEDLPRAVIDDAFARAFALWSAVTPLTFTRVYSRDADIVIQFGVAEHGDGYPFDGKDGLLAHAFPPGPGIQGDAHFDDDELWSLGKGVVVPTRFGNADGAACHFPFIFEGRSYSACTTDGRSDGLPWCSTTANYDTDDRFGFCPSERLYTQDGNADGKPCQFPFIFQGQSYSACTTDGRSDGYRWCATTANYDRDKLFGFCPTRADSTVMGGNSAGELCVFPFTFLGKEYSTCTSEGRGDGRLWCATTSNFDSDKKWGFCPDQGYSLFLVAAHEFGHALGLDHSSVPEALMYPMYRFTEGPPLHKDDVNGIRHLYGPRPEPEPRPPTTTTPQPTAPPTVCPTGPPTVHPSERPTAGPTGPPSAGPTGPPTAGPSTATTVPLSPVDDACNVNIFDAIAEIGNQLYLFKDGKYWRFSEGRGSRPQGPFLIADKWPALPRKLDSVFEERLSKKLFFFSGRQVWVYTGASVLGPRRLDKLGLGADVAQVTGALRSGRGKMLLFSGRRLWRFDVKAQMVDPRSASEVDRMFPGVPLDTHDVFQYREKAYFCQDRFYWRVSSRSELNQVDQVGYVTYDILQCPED
Angiotensin-converting enzyme (Homo sapiens), sequence (P12821 whole entry): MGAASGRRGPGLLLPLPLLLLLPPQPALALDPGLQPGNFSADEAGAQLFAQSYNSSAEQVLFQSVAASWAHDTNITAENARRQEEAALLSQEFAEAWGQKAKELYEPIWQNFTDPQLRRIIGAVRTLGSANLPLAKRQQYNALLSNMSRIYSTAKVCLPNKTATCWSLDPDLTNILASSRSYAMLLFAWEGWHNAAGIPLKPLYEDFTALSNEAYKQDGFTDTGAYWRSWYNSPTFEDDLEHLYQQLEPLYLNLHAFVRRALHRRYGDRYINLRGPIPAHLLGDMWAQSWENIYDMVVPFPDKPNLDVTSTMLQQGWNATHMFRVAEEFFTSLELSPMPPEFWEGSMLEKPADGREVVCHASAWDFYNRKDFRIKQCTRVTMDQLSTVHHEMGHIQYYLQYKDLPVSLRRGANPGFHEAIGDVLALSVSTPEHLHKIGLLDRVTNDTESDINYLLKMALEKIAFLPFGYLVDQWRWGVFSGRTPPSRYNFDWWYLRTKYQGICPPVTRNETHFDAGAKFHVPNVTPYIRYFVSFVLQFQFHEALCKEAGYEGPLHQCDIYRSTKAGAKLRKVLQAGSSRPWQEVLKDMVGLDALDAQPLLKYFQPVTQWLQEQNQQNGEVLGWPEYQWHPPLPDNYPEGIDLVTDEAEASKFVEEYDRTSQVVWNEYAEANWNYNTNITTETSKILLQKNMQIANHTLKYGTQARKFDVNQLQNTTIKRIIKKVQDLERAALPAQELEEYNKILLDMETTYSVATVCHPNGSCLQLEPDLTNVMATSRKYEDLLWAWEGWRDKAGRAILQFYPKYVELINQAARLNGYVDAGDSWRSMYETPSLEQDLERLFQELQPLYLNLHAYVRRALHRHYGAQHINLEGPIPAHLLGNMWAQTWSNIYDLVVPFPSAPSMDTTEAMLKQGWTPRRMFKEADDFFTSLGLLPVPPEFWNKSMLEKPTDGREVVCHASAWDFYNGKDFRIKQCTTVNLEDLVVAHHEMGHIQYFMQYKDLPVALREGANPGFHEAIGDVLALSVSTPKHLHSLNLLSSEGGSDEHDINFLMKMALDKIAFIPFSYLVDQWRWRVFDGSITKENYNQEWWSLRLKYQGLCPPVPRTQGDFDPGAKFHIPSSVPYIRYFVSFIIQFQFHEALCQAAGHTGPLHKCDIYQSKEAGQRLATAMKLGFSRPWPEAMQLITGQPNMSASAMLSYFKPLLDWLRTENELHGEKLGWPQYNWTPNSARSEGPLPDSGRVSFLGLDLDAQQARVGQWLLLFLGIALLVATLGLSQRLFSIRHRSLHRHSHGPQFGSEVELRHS
Stromelysin-1 (Homo sapiens), sequence (P08254 100-477 limits assumed): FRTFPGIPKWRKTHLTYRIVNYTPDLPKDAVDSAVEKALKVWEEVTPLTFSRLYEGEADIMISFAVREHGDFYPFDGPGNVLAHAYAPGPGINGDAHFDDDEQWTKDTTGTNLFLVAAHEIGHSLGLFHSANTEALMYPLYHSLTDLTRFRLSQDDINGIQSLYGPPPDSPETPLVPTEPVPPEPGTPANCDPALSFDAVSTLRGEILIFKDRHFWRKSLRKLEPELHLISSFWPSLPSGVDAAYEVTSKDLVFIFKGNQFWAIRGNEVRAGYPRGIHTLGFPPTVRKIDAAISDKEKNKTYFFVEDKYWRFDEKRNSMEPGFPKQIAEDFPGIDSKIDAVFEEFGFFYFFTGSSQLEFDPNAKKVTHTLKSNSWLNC

As to `Cc1ccc(CSc2nc(O)c3c(n2)CCC3)cc1`, the inhibition – broadly, the share of the control response that was lost under treatment – is less than 10% in test [1]; less than 10% on Caspase-6 (Homo sapiens); less than 10% in test [2]; more than 10% in test [3]; “Dose-dependent effect” on Collagenase 3; more than 10% in test [4]. Further, the inhibition in test [5] was less than 10%; in test [6], more than 10%; on Caspase-5 (Homo sapiens) it was more than 10%; in [7] it was less than 10%; in [8], more than 10%; at Furin (Homo sapiens), less than 10%. Moreover, the inhibition on Caspase-1 (Homo sapiens) is less than 10%; in [9], less than 10%; in test [10], more than 10%.

Consider `COC(=O)c1ccc(CSc2nc3c(c(=O)[nH]2)CCC3)cc1`, for which the inhibition was less than 10% in test [1]; less than 10% at Caspase-6 (Homo sapiens); less than 10% in test [2]; more than 10% in [3]; more than 10% in test [4]; less than 10% in test [5]. Further, the inhibition in test [6] is more than 10%; at Caspase-5 (Homo sapiens), less than 10%; in test [7], less than 10%; in test [8], more than 10%; at Furin (Homo sapiens), less than 10%; on Caspase-1 (Homo sapiens), less than 10%. Moreover, the inhibition is less than 10% in test [9] and more than 10% in test [10]. In addition, the half-maximal inhibitory concentration (IC50) (usually the concentration that inhibits the measured activity by half) against Cytochrome P450 2C9 was more than 20 µM; on Collagenase 3, 2.3 µM; against Cytochrome P450 3A4, more than 20 µM; on Cytochrome P450 2D6, more than 20 µM; at Cytochrome P450 2C19, more than 20 µM.

With `Cc1cc(CNC(=O)c2cc(C(=O)NCc3ccc(F)c(C)c3)ncn2)ccc1F`, the IC50 against Cytochrome P450 2C9, at Cytochrome P450 2D6 and at Cytochrome P450 2C19 was more than 20 µM throughout.

For the compound `Cn1c(=O)n(Cc2ccc(C(=O)O)cc2)c(=O)c2cc(C#CCc3ccccc3)ccc21`, the half-inhibitory concentration (IC50) at Cytochrome P450 2C9, on Cytochrome P450 3A4, against Cytochrome P450 2D6 and on Cytochrome P450 2C19 was more than 2.5 µM throughout.

In the case of `Oc1nc(SCc2ccc(Cl)cc2)nc2c1CCC2`, the inhibition in [1] is less than 10%; at Caspase-6 (Homo sapiens), less than 10%; in [2], less than 10%; in test [3], more than 10%; at Collagenase 3 it was “Dose-dependent effect”; in test [4], more than 10%. In addition, the inhibition in [5] was less than 10%; in test [6], more than 10%; on Caspase-5 (Homo sapiens), less than 10%; in test [7], less than 10%; in [8], more than 10%; at Furin (Homo sapiens) it was less than 10%. Besides, the inhibition was less than 10% on Caspase-1 (Homo sapiens), less than 10% in test [9] and more than 10% in test [10]. Moreover, the half-maximal inhibitory concentration (IC50) against Cytochrome P450 2C9 is 19 µM; on Collagenase 3, 0.7 µM; against Cytochrome P450 3A4, more than 20 µM; against Cytochrome P450 2D6 it was more than 20 µM; at Cytochrome P450 2C19, 6.5 µM.

(Values after ChEMBL document CHEMBL3352788, “Characterization of selective exosite-binding inhibitors of matrix metalloproteinase 13 that prevent articular cartilage degradation in vitro” (J Med Chem, 2014).)
